Measured values: ChEMBL document CHEMBL3797091, “Part 2. Notch-sparing γ-secretase inhibitors: The study of novel γ-amino naphthyl alcohols” (Bioorg Med Chem Lett, 2016)
Converted amounts (≈) assume the structure as drawn. The source made the active and inactive calls. The rule behind the calls is not given here.

Assays:
Gamma-secretase = assay: Inhibition of gamma secretase (unknown origin)-mediated notch processing by cell based assay; design: species or system Homo sapiens
[1] = biological target: T1, Gamma-secretase (Homo sapiens) (UniProt Q96BI3+Q9NZ42+Q8WW43+P49768+Q92542+P49810); assay: Inhibition of human gamma secretase mediated amyloid beta (1 to 40) production expressed in CHO cells at 50 uM using APP based Flag-C-100 as substrate after 4 hrs by ELISA; type: cell-based
Method in brief: (§1)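 Enzyme: γ-secretase complex purified from CHO cells stably overexpressing all four human components. Substrate: recombinant APP-based C-100 FLAG. Reaction in 0.2% CHAPSO/HEPES, pH 7.5, at 37°C for 4 h, with compounds in DMSO (1% DMSO final). Stopped with 0.5% SDS. Aβ40 measured by commercial ELISA.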

[2] = biological target: T1, Gamma-secretase (Homo sapiens); assay: Inhibition of human gamma secretase mediated amyloid beta (1 to 40) production expressed in CHO cells at 100 uM using APP based Flag-C-100 as substrate after 4 hrs by ELISA; type: cell-based; method in brief: as §1
[3] = biological target: T1, Gamma-secretase (Homo sapiens); assay: Inhibition of human gamma secretase mediated notch 1 processing by Western blot analysis; type: protein-complex assay
[4] = Solubility of compound in PBS buffer at pH 7.4; type: physicochemical
[5] = Lipophilicity, log D of the compound; type: physicochemical; details: octanol/water
[6] = Plasma protein binding in human; type: ADME, cell-free; details: read-out: PPB (converted)
[7] = Permeability of the compound across apical to basolateral side; type: ADME; details: not told; read-out: permeability
[8] = Metabolic stability in human liver microsomes assessed as parent compound remaining after 60 mins; type: ADME; details: read-out: Stability
[9] = Metabolic stability in rat liver microsomes assessed as parent compound remaining after 60 mins; type: ADME; details: read-out: Stability
[10] = biological target: T1, Gamma-secretase (Homo sapiens); assay: Inhibition of human gamma secretase mediated amyloid beta 42 production expressed in CHO cells at 100 uM using APP based Flag-C-100 as substrate after 4 hrs by ELISA; type: cell-based
[11] = biological target: T1, Gamma-secretase (Homo sapiens); assay: Inhibition of gamma secretase (unknown origin)-mediated amyloid beta (1 to 42) production at 30 uM by cell based assay
[12] = biological target: T1, Gamma-secretase (Homo sapiens); assay: Inhibition of gamma secretase (unknown origin)-mediated amyloid beta (1 to 40) production at 100 uM by cell based assay
[13] = biological target: T1, Gamma-secretase (Homo sapiens); assay: Inhibition of gamma secretase (unknown origin)-mediated amyloid beta (1 to 42) production at 100 uM by cell based assay

| SMILES | inhibition [2] [%] | inhibition [3] | also measured |
| --- | --- | --- | --- |
| CCC(CC)N(Cc1ccc(C(=O)O)cc1)S(=O)(=O)c1ccc(Cl)cc1 | – | – | IC50 (Gamma-secretase): 10 µM |
| CCC(CC)(CN(Cc1ccccc1)C(C)C)C(=O)c1ccc2ccccc2c1 | – | – | inhibition [1]: 40% |
| CCC(CC)(CN(Cc1ccccc1)C(C)C)C(O)c1ccc2ccccc2c1 (racemic) | 82 | inactive | inhibition [12]: 80%; inhibition [13]: 100%; IC50 (Gamma-secretase): > 75 µM |
| CC(C)N(CCC(O)c1cc(C(F)(F)F)cc(C(F)(F)F)c1)Cc1ccccc1 (racemic) | 15 | Active | inhibition [11]: 81% |
| CC(C)N(CCC(O)c1cc(F)cc(Cl)c1)Cc1ccccc1 (racemic) | 30 | Active | – |
| CC(C)N(CCC(O)c1cc2ccccc2o1)Cc1ccccc1 (racemic) | 0 | – | – |
| CC(C)N(CCC(O)c1ccc(C(C)(C)C)cc1)Cc1ccccc1 (racemic) | 72 | Active | inhibition [11]: 14% |
| CC(C)N(CCC(O)c1ccc(OC2CCCCO2)cc1)Cc1ccccc1 (racemic) | 0 | – | – |
| CC(C)N(CCC(O)c1ccc(OCc2ccccc2)cc1)Cc1ccccc1 (racemic) | 31 | inactive | – |
| CC(C)N(CCC(O)c1ccc(Oc2ccccc2)cc1)Cc1ccccc1 (racemic) | 24 | inactive | – |
| CC(C)N(CCC(O)c1ccc2c(c1)OCO2)Cc1ccccc1 (racemic) | 0 | – | – |
| CC(C)N(CCC(O)c1ccc2ccccc2c1)Cc1cc(F)cc(F)c1 (racemic) | 54 | Active | – |
| CC(C)N(CCC(O)c1ccc2ccccc2c1)Cc1ccc(C#N)cc1 (racemic) | 19 | – | – |
| CC(C)N(CCC(O)c1ccc2ccccc2c1)Cc1ccc(Cl)c(Cl)c1 (racemic) | 60 | inactive | – |
| CC(C)N(CCC(O)c1ccc2ccccc2c1)Cc1ccc(F)c(Cl)c1 (racemic) | 38 | – | – |
| CC(C)N(CCC(O)c1ccc2ccccc2c1)Cc1ccc(F)c(F)c1 (racemic) | 64 | inactive | inhibition [13]: 23% |
| CC(C)N(CCC(O)c1ccc2ccccc2c1)Cc1cccc(C#N)c1 (racemic) | 7 | – | – |
| CC(C)N(CCC(O)c1cccc(Oc2ccccc2)c1)Cc1ccccc1 (racemic) | 30 | inactive | – |
| CC(C)N(CCC(O)c1cccc2ccccc12)Cc1ccccc1 (racemic) | 46 | inactive | – |
| CC(C)N(CCC(O)c1ccccc1)Cc1ccccc1 (racemic) | 10 | Active | – |
| CCC(CC)(CN(Cc1ccc(Cl)c(Cl)c1)C(C)C)C(O)c1ccc2ccccc2c1 (racemic) | 59 | inactive | – |
| CCC(CC)(CN(Cc1ccc(F)c(F)c1)C(C)C)C(O)c1ccc2ccccc2c1 (racemic) | 69 | inactive | – |
| COc1cc(CN(CCC(O)c2ccc3ccccc3c2)C(C)C)cc(OC)c1 (racemic) | 17 | inactive | – |
| COc1ccc(CN(CCC(O)c2ccc3ccccc3c2)C(C)C)cc1 (racemic) | 55 | inactive | – |
| Cc1ccc(C(O)CCN(Cc2ccccc2)C(C)C)cc1F (racemic) | 29 | Active | – |

Further lines, with some results ahead:

| inhibition [2] [%] | inhibition [3] | SMILES | also measured |
| --- | --- | --- | --- |
| 81 | inactive | CC(C)N(CCC(O)c1ccc2ccccc2c1)Cc1ccccc1 (racemic) | solubility [4]: 98 µM (≈ 32.7 µg/mL); logD [5]: 3.4; fraction unbound [6]: 0.1; Papp A→B [7]: 184 nm/s; remaining at 1 h [8]: 1%; remaining at 1 h [9]: 0%; inhibition [10]: 67%; IC50 (Gamma-secretase): > 100 µM; inhibition [11]: 45% |
| 0 | – | CC(C)(C)N(CCC(O)c1ccc2ccccc2c1)Cc1ccccc1 (racemic) | – |
| 0 | – | CC(C)CN(CCC(O)c1ccc2ccccc2c1)Cc1ccccc1 (racemic) | – |
| 68 | Active | CC(C)N(CCC(O)c1ccc2ccccc2c1)c1ccccc1 (racemic) | – |
| 18 | Active | CC(C)N(CCCC(O)c1ccc2ccccc2c1)Cc1ccccc1 (racemic) | – |
| 72 | inactive | CC(C)N(Cc1ccccc1)CC(C)(C)C(O)c1ccc2ccccc2c1 (racemic) | – |
| 0 | Active | CC(C)N(Cc1ccccc1)CC(O)c1ccc2ccccc2c1 (racemic) | – |
| 15 | – | CCN(CCC(O)c1ccc2ccccc2c1)Cc1ccccc1 (racemic) | – |
| 15 | inactive | CN(CCC(O)c1ccc2ccccc2c1)Cc1ccccc1 (racemic) | – |
| 51 | inactive | COC(CCN(Cc1ccccc1)C(C)C)c1ccc2ccccc2c1 (racemic) | – |
| 0 | – | COc1ccc(N2CCN(CCC(O)c3ccc4ccccc4c3)CC2)cc1 (racemic) | – |
| 36 | – | OC(CCN(Cc1ccccc1)C1CC1)c1ccc2ccccc2c1 (racemic) | – |
| 32 | – | OC(CCN(Cc1ccccc1)Cc1ccccc1)c1ccc2ccccc2c1 (racemic) | – |
| 15 | inactive | OC(CCN1CCN(Cc2ccccc2)CC1)c1ccc2ccccc2c1 (racemic) | – |
| 61 | inactive | OC(CCN1CCN(c2ccc(F)cc2)CC1)c1ccc2ccccc2c1 (racemic) | – |
| 38 | inactive | OC(CCN1CCN(c2cccc(C(F)(F)F)c2)CC1)c1ccc2ccccc2c1 (racemic) | inhibition [10]: 14% |
| 0 | inactive | OC(CCN1CCN(c2ccccc2)CC1)c1ccc2ccccc2c1 (racemic) | – |
